# Experiments:
# Format in all cases: functional
# Escherichia coli [1] = assay: Antibacterial activity against ESBL-positive Escherichia coli 14-2 after 18 to 24 hrs
# Outline: (§1)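 MIC by standard NCCLS reference procedure (M100-S11); lowest concentration of compound inhibiting visible bacterial growth after incubation at 35 °C for 18–24 h, read as complete inhibition of growth. Ciprofloxacin, levofloxacin and moxifloxacin run alongside as reference agents.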
# Pseudomonas aeruginosa [2] = assay: Antibacterial activity against Pseudomonas aeruginosa ATCC 27853 after 18 to 24 hrs; outline: as §1
# Escherichia coli [3] = assay: Antibacterial activity against ESBL-positive Escherichia coli 14-1 after 18 to 24 hrs; outline: as §1
# Enterococcus faecium [4] = assay: Antibacterial activity against Enterococcus faecium 14-5 after 18 to 24 hrs; outline: as §1
# Pseudomonas aeruginosa [5] = assay: Antibacterial activity against Pseudomonas aeruginosa 14-15 after 18 to 24 hrs; outline: as §1
# Klebsiella pneumoniae [6] = assay: Antibacterial activity against Klebsiella pneumoniae 14-1 after 18 to 24 hrs; outline: as §1
# Enterococcus faecalis [7] = assay: Antibacterial activity against Enterococcus faecalis 14-1 after 18 to 24 hrs; outline: as §1
# Escherichia coli [8] = assay: Antibacterial activity against Escherichia coli 14-2 after 18 to 24 hrs; outline: as §1
# [9] = system: Staphylococcus epidermidis; assay: Antibacterial activity against methicillin-resistant Staphylococcus epidermidis 14-37 after 18 to 24 hrs
# Staphylococcus aureus [10] = assay: Antibacterial activity against methicillin-sensitive Staphylococcus aureus 14-2 after 18 to 24 hrs; outline: as §1
# Enterococcus faecium [11] = assay: Antibacterial activity against Enterococcus faecium 14-1 after 18 to 24 hrs; outline: as §1
# [12] = system: Staphylococcus epidermidis; assay: Antibacterial activity against methicillin-resistant Staphylococcus epidermidis 14-39 after 18 to 24 hrs
# [13] = system: Staphylococcus epidermidis; assay: Antibacterial activity against methicillin-sensitive Staphylococcus epidermidis 14-2 after 18 to 24 hrs; outline: as §1
# Enterococcus faecalis [14] = assay: Antibacterial activity against Enterococcus faecalis 14-2 after 18 to 24 hrs; outline: as §1
# Escherichia coli [15] = assay: Antibacterial activity against Escherichia coli 14-1 after 18 to 24 hrs; outline: as §1
# [16] = system: Staphylococcus epidermidis; assay: Antibacterial activity against methicillin-resistant Staphylococcus epidermidis 14-21 after 18 to 24 hrs
# Enterococcus faecium [17] = assay: Antibacterial activity against Enterococcus faecium 14-2 after 18 to 24 hrs; outline: as §1
# Klebsiella pneumoniae [18] = assay: Antibacterial activity against Klebsiella pneumoniae 14-2 after 18 to 24 hrs; outline: as §1
# Staphylococcus aureus [19] = assay: Antibacterial activity against methicillin-sensitive Staphylococcus aureus 14-3 after 18 to 24 hrs; outline: as §1
# Klebsiella pneumoniae [20] = assay: Antibacterial activity against ESBL-positive Klebsiella pneumoniae 14-18 after 18 to 24 hrs; outline: as §1
# Pseudomonas aeruginosa [21] = assay: Antibacterial activity against Pseudomonas aeruginosa 14-19 after 18 to 24 hrs; outline: as §1
# [22] = system: Mycobacterium tuberculosis; assay: Antimycobacterial activity against Mycobacterium tuberculosis H37Rv ATCC 27294 by alamar blue assay
# Outline: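 Microplate Alamar Blue Assay; MIC is the lowest concentration giving ≥90% reduction in fluorescence relative to the mean of replicate bacterium-only controls. MDR strain 6133 is resistant to isoniazid and rifampicin.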
# Pseudomonas aeruginosa [23] = assay: Antibacterial activity against Pseudomonas aeruginosa 14-14 after 18 to 24 hrs; outline: as §1
# Streptococcus pneumoniae = assay: Antibacterial activity against Streptococcus pneumoniae ATCC 19615 after 18 to 24 hrs; outline: as §1
# Staphylococcus aureus [24] = assay: Antibacterial activity against methicillin-sensitive Staphylococcus aureus 14-4 after 18 to 24 hrs; outline: as §1
# Klebsiella pneumoniae [25] = assay: Antibacterial activity against Klebsiella pneumoniae 14-4 after 18 to 24 hrs; outline: as §1
# Enterococcus faecium [26] = assay: Antibacterial activity against Enterococcus faecium 14-6 after 18 to 24 hrs; outline: as §1
# Klebsiella pneumoniae [27] = assay: Antibacterial activity against ESBL-positive Klebsiella pneumoniae 14-17 after 18 to 24 hrs; outline: as §1
# [28] = system: Staphylococcus epidermidis; assay: Antibacterial activity against methicillin-resistant Staphylococcus epidermidis 14-22 after 18 to 24 hrs
# Staphylococcus aureus [29] = assay: Antibacterial activity against methicillin-resistant Staphylococcus aureus 14-4 after 18 to 24 hrs
# Pseudomonas aeruginosa [30] = assay: Antibacterial activity against Pseudomonas aeruginosa 14-9 after 18 to 24 hrs; outline: as §1
# Escherichia coli [31] = assay: Antibacterial activity against Escherichia coli ATCC 25922 after 18 to 24 hrs; outline: as §1
# Klebsiella pneumoniae [32] = assay: Antibacterial activity against Klebsiella pneumoniae 14-3 after 18 to 24 hrs; outline: as §1
# Klebsiella pneumoniae [33] = assay: Antibacterial activity against ESBL-positive Klebsiella pneumoniae 14-19 after 18 to 24 hrs; outline: as §1
# Staphylococcus aureus [34] = assay: Antibacterial activity against methicillin-sensitive Staphylococcus aureus 14-1 after 18 to 24 hrs; outline: as §1
# Staphylococcus aureus [35] = assay: Antibacterial activity against Staphylococcus aureus CMCC 26003 after 18 to 24 hrs; outline: as §1
# Staphylococcus aureus [36] = assay: Antibacterial activity against methicillin-resistant Staphylococcus aureus 14-5 after 18 to 24 hrs
# Pseudomonas aeruginosa [37] = assay: Antibacterial activity against Pseudomonas aeruginosa 14-16 after 18 to 24 hrs; outline: as §1
SMILES,MIC (Escherichia coli [1]) [µg/mL],MIC (Pseudomonas aeruginosa [2]) [µg/mL],MIC (Escherichia coli [3]) [µg/mL],MIC (Enterococcus faecium [4]) [µg/mL],MIC (Pseudomonas aeruginosa [5]) [µg/mL],MIC (Klebsiella pneumoniae [6]) [µg/mL],MIC (Enterococcus faecalis [7]) [µg/mL],MIC (Escherichia coli [8]) [µg/mL],MIC [9] [µg/mL],MIC (Staphylococcus aureus [10]) [µg/mL],MIC (Enterococcus faecium [11]) [µg/mL],MIC [12] [µg/mL],MIC [13] [µg/mL],MIC (Enterococcus faecalis [14]) [µg/mL],MIC (Escherichia coli [15]) [µg/mL],MIC [16] [µg/mL],MIC (Enterococcus faecium [17]) [µg/mL],MIC (Klebsiella pneumoniae [18]) [µg/mL],MIC (Staphylococcus aureus [19]) [µg/mL],MIC (Klebsiella pneumoniae [20]) [µg/mL],further results
NCC1CN(c2nc3c(cc2F)c(=O)c(C(=O)O)cn3[C@@H]2C[C@@H]2F)C/C1=N\OCc1ccc(F)cc1 (stereo partly specified),64,4,8,8,16,64,64,64,8,< 0.008,1,16,64,< 0.008,64,8,2,> 128,< 0.008,16,MIC (Pseudomonas aeruginosa [21]): 16 µg/mL; MIC90 [22]: < 0.25 µg/mL; MIC (Pseudomonas aeruginosa [23]): 16 µg/mL; MIC (Streptococcus pneumoniae): 0.03 µg/mL; MIC (Staphylococcus aureus [24]): < 0.008 µg/mL; MIC (Klebsiella pneumoniae [25]): 128 µg/mL; MIC (Enterococcus faecium [26]): 8 µg/mL; MIC (Klebsiella pneumoniae [27]): 8 µg/mL; MIC [28]: 8 µg/mL; MIC (Staphylococcus aureus [29]): 32 µg/mL; MIC (Pseudomonas aeruginosa [30]): 8 µg/mL; MIC (Escherichia coli [31]): < 0.008 µg/mL; MIC (Klebsiella pneumoniae [32]): 64 µg/mL; MIC (Klebsiella pneumoniae [33]): 64 µg/mL; MIC (Staphylococcus aureus [34]): 4 µg/mL; MIC (Staphylococcus aureus [35]): < 0.008 µg/mL; MIC (Staphylococcus aureus [36]): 16 µg/mL; MIC (Pseudomonas aeruginosa [37]): 16 µg/mL
NCC1CN(c2nc3c(cc2F)c(=O)c(C(=O)O)cn3[C@@H]2C[C@@H]2F)C/C1=N\OCc1ccc(Cl)cc1 (stereo partly specified),32,4,4,4,8,128,32,32,8,< 0.008,2,8,16,0.125,32,4,2,128,0.015,8,MIC (Pseudomonas aeruginosa [21]): 8 µg/mL; MIC90 [22]: 0.342 µg/mL; MIC (Pseudomonas aeruginosa [23]): 8 µg/mL; MIC (Streptococcus pneumoniae): 0.015 µg/mL; MIC (Staphylococcus aureus [24]): 0.03 µg/mL; MIC (Klebsiella pneumoniae [25]): 128 µg/mL; MIC (Enterococcus faecium [26]): 8 µg/mL; MIC (Klebsiella pneumoniae [27]): 8 µg/mL; MIC [28]: 4 µg/mL; MIC (Staphylococcus aureus [29]): 16 µg/mL; MIC (Pseudomonas aeruginosa [30]): 4 µg/mL; MIC (Escherichia coli [31]): 0.125 µg/mL; MIC (Klebsiella pneumoniae [32]): 64 µg/mL; MIC (Klebsiella pneumoniae [33]): 64 µg/mL; MIC (Staphylococcus aureus [34]): 2 µg/mL; MIC (Staphylococcus aureus [35]): < 0.008 µg/mL; MIC (Staphylococcus aureus [36]): 32 µg/mL; MIC (Pseudomonas aeruginosa [37]): 8 µg/mL

# Source: ChEMBL document CHEMBL3632558, “Synthesis, antimycobacterial and antibacterial activity of l-[(1R,2S)-2-fluorocyclopropyl]naphthyridone derivatives containing an oxime-functionalized pyrrolidine moiety” (2015)
